Data reported in ChEMBL document CHEMBL1131497, “Discovery of 1-(4-fluorophenyl)-(3R)-[3-(4-fluorophenyl)-(3S)-hydroxypropyl]-(4S)-(4 -hydroxyphenyl)-2-azetidinone (SCH 58235): a designed, potent, orally active inhibitor of cholesterol absorption” (J Med Chem, 1998).
The source made the active and inactive calls. The calls are words filed in the database; no cut-off is given here.

What was measured:
Cricetinae gen. sp. [1] = assay: Evaluated for its ability to reduce liver cholesterol esters(LCE) in cholesterol-fed hamsters.; type: functional, Cricetulus griseus
Method in brief: (§1)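 Hamsters were fed a 0.5% cholesterol diet for 7 days with once-daily oral gavage dosing in 0.2 mL corn oil. Controls got the same diet and vehicle without drug. Livers were collected on day 7 and neutral lipids extracted. Cholesteryl ester content was measured by HPLC. Results are given as percent change in hepatic cholesteryl ester versus cholesterol-fed controls, or as ED50 in mg/kg/day.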

Cricetinae gen. sp. [2] = assay: The compound was evaluated for percent reduction of liver cholesterol esters(LCE) in cholesterol-fed hamsters at 10 mg/Kg/day; type: functional, Cricetulus griseus; method in brief: as §1
[3] = The pharmacokinetics property percent negation of rise in liver cholesterol esters relative to control-fed 0.5% cholesterol for 7 days, At a dose of 0.3 mg/kg/day; percent reduction was not statistically significant; type: ADME, organism-based; conditions: in vivo, 168 h; method in brief: as §1
[4] = The pharmacokinetics property percent negation of rise in liver cholesterol esters relative to control-fed 0.5% cholesterol for 7 days, At a dose of 3 mg/kg/day; type: ADME, organism-based; conditions: in vivo, 168 h; method in brief: as §1
[5] = Percent negation of rise in total serum cholesterol relative to control-fed 0.5% cholesterol for 7 days, At a dose of 3 mg/kg/day; type: ADME, organism-based; conditions: in vivo, 168 h
Method in brief: (§2)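 Serum total cholesterol was measured in hamsters given 0.5% dietary cholesterol for 7 days with daily oral gavage dosing (0.2 mL corn oil vehicle). Controls were cholesterol-fed animals receiving vehicle without drug. Results are expressed as percent negation of the diet-induced rise in serum total cholesterol relative to these controls.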

[6] = Percent negation of rise in total serum cholesterol relative to control-fed 0.5% cholesterol for 7 days, At a dose of 1 mg/kg/day; percent reduction was not statistically significant; type: ADME, organism-based; conditions: in vivo, 168 h; method in brief: as §2
[7] = Percent negation of rise in total serum cholesterol relative to control-fed 0.5% cholesterol for 7 days, At a dose of 0.3 mg/kg/day; percent reduction was not statistically significant; type: ADME, organism-based; conditions: in vivo, 168 h; method in brief: as §2
Cricetinae gen. sp. [8] = assay: The compound was evaluated for its ability to reduce liver cholesterol esters(LCE) in cholesterol-fed hamsters; NE=no effect at 100 mg/kg; type: functional, organism-based; design: dose 100 mg/kg; conditions: Cricetulus griseus; method in brief: as §1
Cricetinae gen. sp. [9] = conditions: Cricetulus griseus; Liver; 10 mg/kg
Cricetinae gen. sp. [10] = assay: The compound was evaluated for percent reduction of liver cholesterol esters(LCE) in cholesterol-fed hamsters at 3 mg/kg/day; type: functional, Cricetulus griseus; method in brief: as §1
Cricetinae gen. sp. [11] = assay: The compound was evaluated for percent reduction of liver cholesterol esters(LCE) in cholesterol-fed hamsters at 2.5 mg/Kg/day; type: functional, Cricetulus griseus; method in brief: as §1
[12] = The pharmacokinetics property percent negation of rise in liver cholesterol esters relative to control-fed 0.5% cholesterol for 7 days, At a dose of 0.3 mg/kg/day; type: ADME, organism-based; conditions: in vivo, 168 h; method in brief: as §1
[13] = The pharmacokinetics property percent negation of rise in liver cholesterol esters relative to control-fed 0.5% cholesterol for 7 days, At a dose of 0.03 mg/kg/day; type: ADME, organism-based; conditions: in vivo, 168 h; method in brief: as §1
[14] = Percent negation of rise in total serum cholesterol relative to control-fed 0.5% cholesterol for 7 days, at a dose of 0.03 mg/kg/day; type: ADME, organism-based; conditions: in vivo, 168 h; method in brief: as §2
[15] = The pharmacokinetics property percent negation of rise in liver cholesterol esters relative to control-fed 0.5% cholesterol for 7 days, At a dose of 1 mg/kg/day; type: ADME, organism-based; conditions: in vivo, 168 h; method in brief: as §1
[16] = Percent negation of rise in total serum cholesterol relative to control-fed 0.5% cholesterol for 7 days, At a dose of 0.3 mg/kg/day; type: ADME, organism-based; conditions: in vivo, 168 h; method in brief: as §2
[17] = Percent negation of rise in total serum cholesterol relative to control-fed 0.5% cholesterol for 7 days, At a dose of 1 mg/kg/day; type: ADME, organism-based; conditions: in vivo, 168 h; method in brief: as §2
[18] = The pharmacokinetics property percent negation of rise in liver cholesterol esters relative to control-fed 0.5% cholesterol for 7 days, At a dose of 0.1 mg/kg/day; type: ADME, organism-based; conditions: in vivo, 168 h; method in brief: as §1
[19] = Percent negation of rise in total serum cholesterol relative to control-fed 0.5% cholesterol for 7 days, At a dose of 0.1 mg/kg/day; type: ADME, organism-based; conditions: in vivo, 168 h; method in brief: as §2

COc1ccc([C@@H]2[C@@H](CC[C@@H](O)c3ccccc3)C(=O)N2c2ccc(OC)cc2)cc1
ED50 (Cricetinae gen. sp. [1]): 5 mg/kg/day

COc1ccc(N2C(=O)[C@H](CCCc3ccc(O)cc3)[C@H]2c2ccc(O)cc2)cc1
Reduction (Cricetinae gen. sp. [2]): -64%

O=C1[C@H](CC[C@@H](O)c2ccc(F)cc2)[C@@H](c2ccc(O)cc2)N1c1ccc(F)cc1
ED50 (Cricetinae gen. sp. [1]): 0.8 mg/kg/day

COc1ccc([C@@H]2[C@@H](CCCc3ccc(O)cc3)C(=O)N2c2ccc(OC)cc2)cc1
Reduction (Cricetinae gen. sp. [2]): -16%

O=C1[C@H](C/C=C/c2ccc(F)cc2)[C@@H](c2ccc(O)cc2)N1c1ccc(F)cc1
ED50 (Cricetinae gen. sp. [1]): 2.5 mg/kg/day

COc1ccc([C@@H]2[C@@H](CCCc3ccccc3)C(=O)N2c2ccc(O)cc2)cc1
Reduction (Cricetinae gen. sp. [2]): -78%

CC1CC[C@@]2(OC1)O[C@H]1C[C@H]3[C@@H]4CC[C@H]5C[C@@H](O[C@@H]6O[C@@H](CO)[C@@H](O[C@@H]7O[C@@H](COC(=O)Nc8ccccc8F)[C@@H](OC(=O)Nc8ccccc8F)[C@H](O)[C@@H]7O)[C@H](O)[C@@H]6O)CC[C@]5(C)[C@H]4CC(=O)[C@]3(C)[C@H]1[C@@H]2C (some centres not stated)
ED50 (Cricetinae gen. sp. [1]): 0.07 mg/kg/day

O=C(CC[C@H]1C(=O)N(c2ccc(F)cc2)[C@@H]1c1ccc(O)cc1)c1ccc(F)cc1
ED50 (Cricetinae gen. sp. [1]): 0.3 mg/kg/day

COc1ccc([C@@H]2[C@@H](CCC(=O)c3ccccc3)C(=O)N2c2ccc(OC)cc2)cc1
ED50 (Cricetinae gen. sp. [1]): 2 mg/kg/day

COc1ccc(N2C(=O)[C@H](CC[C@@H](O)c3ccccc3)[C@H]2c2ccc(O)cc2)cc1
ED50 (Cricetinae gen. sp. [1]): 3 mg/kg/day

COc1ccc(N2C(=O)[C@H](CC[C@H](O)c3ccccc3)[C@H]2c2ccc(O)cc2)cc1
ED50 (Cricetinae gen. sp. [1]): 0.3 mg/kg/day

COc1ccc([C@@H]2[C@@H](CCCc3ccccc3)C(=O)N2c2ccc(OC)cc2)cc1 [SCH-48461]
Negation [3]: Not Active
ED50 (Cricetinae gen. sp. [1]): 2.2 mg/kg/day
Negation [4]: -68%
Negation [5]: -76%
Negation [6]: Not Active
Negation [7]: Not Active

O=C1[C@H](CC[C@H](O)c2ccc(F)cc2)[C@@H](c2ccc(OCc3ccccc3)cc2)N1c1ccc(F)cc1
ED50 (Cricetinae gen. sp. [1]): 0.1 mg/kg/day

CC(=O)Oc1ccc([C@@H]2[C@@H](CC[C@H](OC(C)=O)c3ccc(F)cc3)C(=O)N2c2ccc(F)cc2)cc1
ED50 (Cricetinae gen. sp. [1]): 0.06 mg/kg/day

COc1ccc(N2C(=O)[C@H](CCC(=O)c3ccccc3)[C@H]2c2ccc(O)cc2)cc1
ED50 (Cricetinae gen. sp. [1]): 3 mg/kg/day

COc1ccc([C@@H]2[C@@H](CCCc3ccc(F)cc3)C(=O)N2c2ccc(F)cc2)cc1
ED50 (Cricetinae gen. sp. [1]): 0.7 mg/kg/day

Cc1ccc(C)c(OCCCC(C)(C)C(=O)O)c1
ED50 (Cricetinae gen. sp. [8]): inactive

CC[C@H](C)C(=O)O[C@H]1C[C@@H](C)C=C2C=C[C@H](C)[C@H](CC[C@@H]3C[C@@H](O)CC(=O)O3)[C@H]21
ED50 (Cricetinae gen. sp. [9]): No effect

COc1ccc(N2C(=O)[C@H](CCCc3ccccc3)[C@H]2c2ccc(O)cc2)cc1
ED50 (Cricetinae gen. sp. [1]): 5 mg/kg/day

O=C(CC[C@H]1C(=O)N(c2ccc(F)cc2)[C@@H]1c1ccc(OCc2ccccc2)cc1)c1ccc(F)cc1
Reduction (Cricetinae gen. sp. [10]): -96%

CCC(CC(CC)c1ccc(C[N+](C)(C)C)cc1)c1ccccc1.[Cl-] (configuration not stated)
% reduction (Cricetinae gen. sp. [11]): -96

COc1ccc([C@@H]2[C@@H](CC[C@H](O)c3ccccc3)C(=O)N2c2ccc(OC)cc2)cc1
ED50 (Cricetinae gen. sp. [1]): 0.9 mg/kg/day

O=C1[C@H](CC[C@H](O)c2ccc(F)cc2)[C@@H](c2ccc(O)cc2)N1c1ccc(F)cc1 [EZETIMIBE]
Negation [12]: -96%
Negation [13]: -39%
Negation [14]: -23%
Negation [15]: -100%
Negation [16]: -72%
ED50 (Cricetinae gen. sp. [1]): 0.04 mg/kg/day
Negation [17]: -100%
Negation [18]: -87%
Negation [4]: -100%
Negation [5]: -100%
Negation [19]: -37%

CC(=O)Oc1ccc([C@@H]2[C@@H](CC[C@@H](OC(C)=O)c3ccc(F)cc3)C(=O)N2c2ccc(F)cc2)cc1
ED50 (Cricetinae gen. sp. [1]): 1.5 mg/kg/day

O=C1[C@H](CCCc2ccc(F)cc2)[C@@H](c2ccc(O)cc2)N1c1ccc(F)cc1
ED50 (Cricetinae gen. sp. [1]): 2 mg/kg/day

CC1CC[C@@]2(OC1)O[C@H]1C[C@H]3[C@@H]4CC[C@H]5C[C@@H](O[C@@H]6O[C@@H](CO)[C@@H](O[C@@H]7O[C@@H](COC(=O)Nc8ccccc8F)[C@@H](OC(=O)Nc8ccccc8F)[C@H](O)[C@@H]7O)[C@H](O)[C@@H]6O)CC[C@]5(C)[C@H]4C(=O)C[C@]3(C)[C@H]1[C@@H]2C (some centres not stated)
ED50 (Cricetinae gen. sp. [1]): 0.025 mg/kg/day

O=C1[C@H](CCCc2ccccc2)[C@@H](c2ccc(O)cc2)N1c1ccc(O)cc1
Reduction (Cricetinae gen. sp. [2]): -68%
